Results as given in ChEMBL document CHEMBL1255475, “Mutant prevention concentrations of four carbapenems against gram-negative rods” (2010).
≈ marks a conversion by molar mass, not a printed value.

How the values were obtained:
Type in all cases: functional
Escherichia coli [1] = assay: Antibacterial activity against beta-lactamase-positive ESBL-positive Escherichia coli E456 assessed as mutant prevention concentration after overnight incubation
In short: (§1)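 Overnight growth on blood trypticase soy agar (35°C, air) was resuspended in 0.9% saline and counted on drug-free Mueller-Hinton agar. […] Colonies were retested by agar dilution to confirm mutants. MPC was the lowest concentration preventing resistant-mutant growth.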

Klebsiella pneumoniae [2] = assay: Antibacterial activity against beta-lactamase-negative Klebsiella pneumoniae E420 incubated up to 7 days by agar dilution method; settings: E420, 168 h
In short: (§2)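 MIC by CLSI agar dilution, with quality-control strains in each run. Beta-lactamase status was set by 30 μg cefazolin Kirby-Bauer disk diffusion. ESBL status was set by cefotaxime and ceftazidime disks (30 μg) with and without clavulanic acid (10 μg).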

Klebsiella pneumoniae [3] = assay: Antibacterial activity against beta-lactamase-negative Klebsiella pneumoniae E360 assessed as mutant prevention concentration after overnight incubation
Klebsiella pneumoniae [4] = assay: Antibacterial activity against beta-lactamase-negative Klebsiella pneumoniae E362 incubated up to 7 days by agar dilution method; settings: E362, 168 h
Escherichia coli [5] = assay: Antibacterial activity against beta-lactamase-positive ESBL-positive Escherichia coli E458 assessed as mutant prevention concentration after overnight incubation; in short: as §1
Klebsiella pneumoniae [6] = assay: Antibacterial activity against beta-lactamase-negative Klebsiella pneumoniae E419 incubated up to 7 days by agar dilution method; settings: E419, 168 h
Escherichia coli [7] = assay: Antibacterial activity against beta-lactamase-positive ESBL-positive Escherichia coli E452 assessed as mutant prevention concentration after overnight incubation; in short: as §1
Escherichia coli [8] = assay: Antibacterial activity against beta-lactamase-positive ESBL-positive Escherichia coli E460 incubated up to 7 days by agar dilution method; settings: E460, 168 h; in short: as §2
Klebsiella pneumoniae [9] = assay: Antibacterial activity against beta-lactamase-positive ESBL-negative Klebsiella pneumoniae E479 incubated up to 7 days by agar dilution method; settings: E479, 168 h
In short: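 MPC determination: overnight cultures on blood trypticase soy agar at 35°C in air were resuspended in 0.9% saline, and CFU were counted on drug-free Mueller-Hinton agar. […] Growth was retested by agar dilution to confirm mutants. MPC was the lowest concentration preventing resistant-mutant growth.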

Escherichia coli [10] = assay: Antibacterial activity against beta-lactamase-negative Escherichia coli E348 incubated up to 7 days by agar dilution method; settings: E348, 168 h
Klebsiella pneumoniae [11] = assay: Antibacterial activity against beta-lactamase-negative Klebsiella pneumoniae E361 incubated up to 7 days by agar dilution method; settings: E361, 168 h
Escherichia coli [12] = assay: Antibacterial activity against beta-lactamase-positive ESBL-positive Escherichia coli E456 incubated up to 7 days by agar dilution method; settings: E456, 168 h; in short: as §2
Klebsiella pneumoniae [13] = assay: Antibacterial activity against beta-lactamase-positive ESBL-negative Klebsiella pneumoniae E481 incubated up to 7 days by agar dilution method; settings: E481, 168 h
Klebsiella pneumoniae [14] = assay: Antibacterial activity against beta-lactamase-positive ESBL-negative Klebsiella pneumoniae E481 assessed as mutant prevention concentration after overnight incubation; in short: as §1
Klebsiella pneumoniae [15] = assay: Antibacterial activity against beta-lactamase-positive ESBL-negative Klebsiella pneumoniae E473 incubated up to 7 days by agar dilution method; settings: E473, 168 h
Klebsiella pneumoniae [16] = assay: Antibacterial activity against beta-lactamase-positive ESBL-negative Klebsiella pneumoniae E474 assessed as mutant prevention concentration after overnight incubation; in short: as §1
Klebsiella pneumoniae [17] = assay: Antibacterial activity against beta-lactamase-negative Klebsiella pneumoniae E419 assessed as mutant prevention concentration after overnight incubation; in short: as §1
Klebsiella pneumoniae [18] = assay: Antibacterial activity against beta-lactamase-negative Klebsiella pneumoniae E417 incubated up to 7 days by agar dilution method; settings: E417, 168 h; in short: as §2
Klebsiella pneumoniae [19] = assay: Antibacterial activity against beta-lactamase-negative Klebsiella pneumoniae E358 incubated up to 7 days by agar dilution method; settings: E358, 168 h
Klebsiella pneumoniae [20] = assay: Antibacterial activity against beta-lactamase-positive ESBL-negative Klebsiella pneumoniae E511 incubated up to 7 days by agar dilution method; settings: E511, 168 h
Escherichia coli [21] = assay: Antibacterial activity against beta-lactamase-positive ESBL-negative Escherichia coli E430 assessed as mutant prevention concentration after overnight incubation; in short: as §1
Escherichia coli [22] = assay: Antibacterial activity against beta-lactamase-negative Escherichia coli E347 assessed as mutant prevention concentration after overnight incubation
Escherichia coli [23] = assay: Antibacterial activity against beta-lactamase-negative Escherichia coli E346 assessed as mutant prevention concentration after overnight incubation
Escherichia coli [24] = assay: Antibacterial activity against beta-lactamase-positive ESBL-negative Escherichia coli E412 assessed as mutant prevention concentration after overnight incubation; in short: as §1
Klebsiella pneumoniae [25] = assay: Antibacterial activity against beta-lactamase-positive ESBL-negative Klebsiella pneumoniae E472 assessed as mutant prevention concentration after overnight incubation; in short: as §1
Escherichia coli [26] = assay: Antibacterial activity against beta-lactamase-positive ESBL-negative Escherichia coli E484 incubated up to 7 days by agar dilution method; settings: E484, 168 h
Klebsiella pneumoniae [27] = assay: Antibacterial activity against beta-lactamase-positive ESBL-negative Klebsiella pneumoniae E472 incubated up to 7 days by agar dilution method; settings: E472, 168 h
Klebsiella pneumoniae [28] = assay: Antibacterial activity against beta-lactamase-positive ESBL-positive Klebsiella pneumoniae E478 assessed as mutant prevention concentration after overnight incubation; in short: as §1
Escherichia coli [29] = assay: Antibacterial activity against beta-lactamase-positive ESBL-positive Escherichia coli E446 incubated up to 7 days by agar dilution method; settings: E446, 168 h; in short: as §2
Escherichia coli [30] = assay: Antibacterial activity against beta-lactamase-positive ESBL-positive Escherichia coli E451 incubated up to 7 days by agar dilution method; settings: E451, 168 h; in short: as §2

C[C@@H](O)[C@H]1C(=O)N2C(C(=O)O)=C(S[C@@H]3CN[C@H](C(=O)Nc4cccc(C(=O)O)c4)C3)[C@H](C)[C@H]12
MPC (Escherichia coli [1]): 2 µg/mL | MIC (Klebsiella pneumoniae [2]): 0.008 µg/mL (≈ 0.0168 µM) | MPC (Klebsiella pneumoniae [3]): 0.03 µg/mL | MIC (Klebsiella pneumoniae [4]): 0.016 µg/mL (≈ 0.0336 µM) | MPC (Escherichia coli [5]): 0.5 µg/mL | MIC (Klebsiella pneumoniae [6]): 0.016 µg/mL (≈ 0.0336 µM) | MPC (Escherichia coli [7]): 0.25 µg/mL | MIC (Escherichia coli [8]): 0.125 µg/mL (≈ 0.263 µM) | MIC (Klebsiella pneumoniae [9]): 8 µg/mL (≈ 16.8 µM) | MIC (Escherichia coli [10]): 0.008 µg/mL (≈ 0.0168 µM) | MIC (Klebsiella pneumoniae [11]): 0.016 µg/mL (≈ 0.0336 µM) | MIC (Escherichia coli [12]): 0.125 µg/mL (≈ 0.263 µM) | MIC (Klebsiella pneumoniae [13]): 4 µg/mL (≈ 8.41 µM) | MPC (Klebsiella pneumoniae [14]): 8 µg/mL | MIC (Klebsiella pneumoniae [15]): 8 µg/mL (≈ 16.8 µM) | MPC (Klebsiella pneumoniae [16]): 32 µg/mL | MPC (Klebsiella pneumoniae [17]): 0.03 µg/mL | MIC (Klebsiella pneumoniae [18]): 0.008 µg/mL (≈ 0.0168 µM) | MIC (Klebsiella pneumoniae [19]): 0.008 µg/mL (≈ 0.0168 µM) | MIC (Klebsiella pneumoniae [20]): 8 µg/mL (≈ 16.8 µM) | MPC (Escherichia coli [21]): >0.5 µg/mL | MPC (Escherichia coli [22]): 0.03 µg/mL | MPC (Escherichia coli [23]): 0.03 µg/mL | MPC (Escherichia coli [24]): 1 µg/mL | MPC (Klebsiella pneumoniae [25]): 64 µg/mL | MIC (Escherichia coli [26]): 8 µg/mL (≈ 16.8 µM) | MIC (Klebsiella pneumoniae [27]): 8 µg/mL (≈ 16.8 µM) | MPC (Klebsiella pneumoniae [28]): 16 µg/mL | MIC (Escherichia coli [29]): 0.25 µg/mL (≈ 0.526 µM) | MIC (Escherichia coli [30]): 0.06 µg/mL (≈ 0.126 µM)
